Data set [1] concerns Ca^2+- and ATP-sensitive nonselective cation channels (CA-NSCs). To be noted: read-out: [Ca2+]i required for half-maximal activation; freshly excised channels; ref Csanády and Adam-Vizi, 2003; cited from earlier work.
The test system is the same in data set [2]. The format is biochemical, rat. An outline of the steps:
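Inside-out patches from rat brain capillary endothelial cells, cultured 5–6 d, at 25°C. Pipette: 140 mM NaCl, 30 μM benzamil, pH 7.4. Bath: 140 mM KCl or NMDG-Cl, pH 7.1, plus 1 mM CaCl2. i(V) is recorded ± 70 μM DV. KCl data get linear fits; NMDG data get GHK fits with asymptotic negative-potential slope. Currents at −40 mV ± 1 mM nucleotide are normalized to in-patch control and Hill-fitted.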

Data set [3] is described as follows: Decay of decavanadate in bath solution measured by photometry. Type of data set: physicochemical. To be noted: pH = 7.1, T = 25°C. An outline of the steps: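 DV stock is 50 mM Na3VO4 brought to pH 2.0, kept at +4°C, used within 24 h and diluted into bath under 90 min before use. Spectra of 1 mM Na3VO4 in bath (pH 7.1, 25°C) are taken 0–8 h after preparation against a boiled same-composition blank. DV is tracked as peak absorbance at ~390 nm, and the decay is single-exponential fitted.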

In data set [4] the test system is Ca^2+- and ATP-sensitive nonselective cation channels (CA-NSCs). The data set can be described thus: Excised inside-out patch recording of CA-NSC channel gating. The format is biochemical, rat.
Setting [5] is: 70 μM DV, NaCl pipette, KCl bath.

These results are taken from article PMC2234573 (The Journal of General Physiology, 2004).

Each structure is given as a SMILES string. Where “and” joins values, the source holds several entries; their conditions need not be identical. Equal entries are not always repeated. Where two headings read alike, the source gives them in different places.

Turning to `[Ca+2]` [Ca^2+], the EC50 in data set [1] was ~20 µM.

Turning to `[O]=[V]([O-])([O-])[O][V]1(=[O])[O][V]2(=[O])[O][V](=[O])([O][V](=[O])([O-])[O-])[O][V](=[O])([O]2)[O][V]2(=[O])[O][V](=[O])([O][V](=[O])([O-])[O-])[O][V](=[O])([O]1)[O]2` (stereo not drawn) [DV, decavanadate], the “Increase of single-channel (slope) conductance relative to control” value in data set [2] (setting [5]) was 34 ± 2% and ~30%. Further, the Reversal potential in data set [2] (setting [5]) is −1 ± 2 mV. In data set [2] (setting [5]), this molecule registered a Slope conductance of 42 ± 3 pS. For the same molecule, in data set [2] (70 μM DV, NaCl pipette, NMDG-Cl bath, n = 3), the “Asymptotic conductance at negative potentials” value is 36 ± 0.5 pS. Also, the “K1/2 for conductance relative to K1/2 for stimulation of gating” value in data set [2] (higher) was ~20 fold. The EC50 in data set [2] (read-out: K1/2 for stimulation of single-channel conductance, no nucleotides (control), −40 mV) is 1.7 ± 0.3 µM; in data set [4] (read-out: K1/2 for stimulation of Po, 1 mM Ca2+ i, −40 mV, no nucleotides), 0.09 µM. In data set [3], the “Time constant of decay in bath solution” value is on record as ~4 h. For the same molecule, the figures for the “Increase of K1/2 for stimulation of Po caused by nucleotide” value in data set [4] (1 mM ADP vs control), in data set [4] (1 mM AMP vs control) and in data set [4] (1 mM ATP vs control) were ~80 ×, ~270 × and ~35 ×, respectively.
